In the library only some 3% were active in any assay of this set; here they are far more common.
PfG6PD inh – PfG6PD (Plasmodium falciparum) enzyme inhibition; actives 0.78% (n = 350,000); inhibition, % at 20 µM; AID 504690; PfGluPho enzyme, NADPH resazurin-diaphorase fluorescence;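 active means inhibition reaching at least a set limit at 20 µM in the primary screen, cut at about 59% in these data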;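 further: 0% = DMSO wells with substrate and 100% = DMSO wells lacking glucose-6-phosphate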
MC4R ag barr – activates human MC4R beta-arrestin recruitment. P32245. U2OS MC4R beta-arrestin complementation, luminescence; percent of melanotan II response, DMSO zero. activation, % at 8.9 µM. actives 0.98% (n = 360,000);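 active means activation above a per-plate cutoff, the mean activation of sample wells on that plate plus 3 SD, cut at about 8% in these data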
ABHD5-PLIN5 inh – blocks binding of human ABHD5 to perilipin-5; Q00G26+Q8WTS1; Split G. princeps luciferase complementation, luminescence, 4 h; inhibition, % at 4 µM; actives 0.78% (n = 360,000);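 active means inhibition above the mean inhibition across every tested compound plus 3 SD, cut at about 22% in these data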;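 further: 0% = DMSO only wells and the 100% control is not disclosed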
MC4R antagonist – antagonists of human melanocortin 4 receptor (MC4R); P32245; MC4R-expressing cells, MTII-stimulated cAMP, LANCE TR-FRET; inhibition, % at 6.5 µM; actives 0.48% (n = 360,000); AID 540295;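 active means inhibition above its plate's cutoff, the mean of tested wells on that plate plus 3 SD, cut at about 29% in these data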;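 further: 0% = Melanotan II alone and 100% = Melanotan II plus saturating MCL0020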
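Assay system: U2OS-MC4R stable cell line; Also added: Melanotan II; Technique: Eu-cAMP/anti-cAMP TR-FRET, emission 671 nm; Times: 30-min compound, 1-h challenge, 1-h detection, room temperature.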
B2AR ag – human beta-2 adrenergic receptor agonism by FAP. P07550. Am2.2-beta2AR cells, FAP receptor internalization, flow cytometry. response, % (test concentration not listed). actives 0.43% (n = 340,000). AID 504454;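 active means response above a set limit, near 3 SD of response in nonfluorescent compounds, cut at about 42% in these data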
Target sequence (P07550 whole entry, looked up): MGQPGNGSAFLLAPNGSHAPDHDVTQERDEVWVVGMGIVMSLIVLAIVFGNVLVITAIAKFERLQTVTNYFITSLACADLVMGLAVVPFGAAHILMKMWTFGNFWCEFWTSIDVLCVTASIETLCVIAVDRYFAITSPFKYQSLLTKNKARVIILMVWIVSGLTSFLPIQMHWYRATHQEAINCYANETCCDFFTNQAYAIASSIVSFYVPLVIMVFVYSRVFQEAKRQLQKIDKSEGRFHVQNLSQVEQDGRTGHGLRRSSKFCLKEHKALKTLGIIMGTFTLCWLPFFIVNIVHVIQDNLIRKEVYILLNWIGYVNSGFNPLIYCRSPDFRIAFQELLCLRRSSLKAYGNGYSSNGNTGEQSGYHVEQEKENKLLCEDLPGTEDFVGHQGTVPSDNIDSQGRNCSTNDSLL
cAMP nonselect – counter-screen for MC4R antagonists: nonselective cAMP signaling inhibitors; shares compounds with MC4R antagonist; parental U2OS, forskolin cAMP, LANCE TR-FRET; inhibition, % at 6.5 µM; actives 26% (n = 1,600);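 active means mean inhibition over triplicates above the low-control well mean plus 3 SD, set per campaign, cut at about 13% in these data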;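 further: signal is single emission at 671 nm which falls as cellular cAMP rises; 0% = forskolin-stimulated wells and 100% = buffer without forskolin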
MC4R antag conf – human MC4R cAMP antagonism confirmation | AID 602195 | actives 27% (n = 1,600) | shares compounds with MC4R antagonist | inhibition, % at 6.5 µM | MC4R-expressing cells, MTII-stimulated cAMP, TR-FRET; in the data active means inhibition above about 29%;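 further: 0% = agonist stimulated wells alone and 100% = agonist stimulated wells plus saturating reference antagonist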
* = called active by the depositor; · = not tested or not shown.

SMILES	PfG6PD inh	MC4R ag barr	ABHD5-PLIN5 inh	MC4R antagonist	B2AR ag	cAMP nonselect	MC4R antag conf
O=C(/C=C/c1ccco1)OCc1nnc(-c2ccc(Cl)cc2)o1	5	-2	3	32*	0	1	-8
CCN(CC)S(=O)(=O)c1cccc2cccnc12	-3	-2	-4	-3	0	·	·
FC(F)(F)c1cccc(NC(=S)Nc2ccc(Cl)c(Cl)c2)c1	14	3	-1	-6	14	·	·
O=C(CSc1ccc(-c2ccccn2)nn1)c1ccc([N+](=O)[O-])cc1	5	2	-1	10	-11	·	·
O=C(NC1=C(Nc2ccc(Cl)cc2)C(=O)c2ccccc2C1=O)c1ccccc1	45	-2	-9	-1	-3	·	·
Cn1c(CNC(=O)CNC(=O)c2ccccc2)cc(=O)n(C)c1=O	5	-2	6	0	-4	·	·
COCCCNC(=O)/C=C1\Sc2ccccc2N(Cc2ccccc2F)C1=O	-9	0	6	44*	8	46*	34*
COc1ccc(C(=O)N2CCN(c3ncccn3)CC2)cc1[N+](=O)[O-]	-15	0	6	1	-2	·	·
COCc1cc(=O)[nH]c(=S)[nH]1	-5	-3	-4	-5	4	·	·
Cc1csc(NC(=O)c2ccc(Cl)nc2)n1	-7	0	-6	29*	5	3	-7
O=C(OCC(=O)N1CCCC1=O)c1ncc(Cl)c(Cl)c1Cl	-12	-1	10	31*	3	4	-4
COCCn1c(-c2ccc(OC)cc2)nc2ccccc21	10	-3	2	12	-11	·	·
O=C(C[n+]1ccc(Cc2ccccc2)cc1)Nc1ccc([N+](=O)[O-])cc1Cl	-6	0	7	28	0	·	·
O=C(O)CSCC(=O)Nc1ccccc1SCCS(=O)(=O)c1ccc(Cl)cc1	0	-1	7	-2	4	·	·
COc1cc(NC(=O)c2cccc3c(-c4cnn(C)c4)coc23)cc(OC)c1OC	·	-1	6	46*	·	-1	11
Cc1ccc(C)c(OCCC(=O)NCCc2ccc(F)cc2)c1	-6	-1	-3	0	-7	·	·
O=C1CC2C(CCC23OCCO3)c2ccc3ccccc3c21 (configuration not stated)	9	0	-1	-1	-11	·	·
CC(=O)Oc1ccc(CN2C(=O)C(CCc3ccccc3)ON=C2c2cnccn2)cc1 (configuration not stated)	·	0	2	29*	·	6	13
Cc1ccc(S(=O)(=O)n2cnc3ccccc32)cc1[N+](=O)[O-]	-4	1	-6	29*	-7	-2	-3
CCn1cc(C(=O)O)c(=O)c2cnc(N3CCN(C(=S)Nc4ccccc4)CC3)nc21	14	5	-5	31*	10	-1	-10
C[C@H]1Cn2cnc(C(=O)Nc3ccccc3)c2C(=O)N1	-4	-1	4	31*	·	-1	-1
CC(C)N(Cc1ccccc1)C(=O)COC(=O)c1cnc(Cl)c(Cl)c1	10	-4	2	45*	12	33*	52*
CCNC(=O)COC(=O)c1cc(S(=O)(=O)N2CCCc3ccccc32)ccc1Cl	17	1	0	33*	22	25*	41*
O=C1OCCC1Sc1nnc(-c2ccc(F)cc2)n1Cc1ccccc1 (configuration not stated)	0	-2	-3	32*	-1	26*	32*
O=C(N/N=C/c1cccc(O)c1)C(=O)N1CCCCCC1	-13	0	11	7	4	·	·
SMILES	PfG6PD inh	MC4R ag barr	ABHD5-PLIN5 inh	MC4R antagonist	B2AR ag	cAMP nonselect	MC4R antag conf
O=C(CCC(=O)c1ccc(F)cc1)OC1CCOC1=O (configuration not stated)	-25	0	1	33*	-2	21*	37*
COc1ccc(C(=O)Nc2cnc(NC(=O)c3cccs3)cc2C)cc1	-13	0	0	7	-2	·	·
Cc1ccc(C2C3=C(CC(C)(C)CC3=O)OC3=C2C(=O)CC(C)(C)C3)cc1	-26	2	2	8	-4	·	·
COC(=O)C(Cc1ccccc1)NC(=O)CC(C)CC(=O)Nc1ccc(OC)cc1OC (configuration not stated)	-18	0	2	35*	12	9	9
O=C(CN1CCCCCC1)Nc1ccc(F)c(F)c1F	-13	-1	3	0	3	·	·
COCCNCc1ccc(C(C)C)cc1	0	-1	-5	0	5	·	·
COC(=O)c1ccc(N2NC(=O)/C(=C/c3cc(OC)c(OC)c(OC)c3)C2=O)cc1	-12	-2	-1	36*	19	1	-3
CCOc1ccccc1N(C(=O)c1snc(C(N)=O)c1N)C(C(=O)NCc1ccccc1)c1ccc(O)cc1 (configuration not stated)	0	-2	3	31*	-8	2	5
O=C1Nc2cccc3c2N(CCC3)C2=C1CCC2	6	0	6	30*	·	1	11
CCOC(=O)c1sc(=S)[nH]c1C	25	-3	-3	43*	-5	10	31*
COc1ccc(-n2c(SC3CCOC3=O)nc3ccccc32)cc1 (configuration not stated)	-2	-1	-3	42*	2	11	23
COC(=O)c1cc2c(N)c(C(=O)c3ccccc3)sc2nc1C(OC)OC	8	-1	0	-8	-2	·	·
CC1CN(S(=O)(=O)c2cccc(C(=O)NCc3ccco3)c2)CC(C)O1 (configuration not stated)	0	-1	4	1	-7	·	·
CSCCC(NC(=O)c1ccc([N+](=O)[O-])cc1Cl)C(=O)OCC(=O)NC1CCCC(C)C1C (configuration not stated)	2	2	-13	33*	-7	17*	40*
Cc1ccc(S(=O)(=O)n2cnc3cc([N+](=O)[O-])ccc32)cc1C	12	-2	-8	4	3	·	·
N#Cc1ccc(C(C(=O)NC2CCCCC2)n2c(=O)c(-c3cc4ccccc4[nH]3)nc3ccccc32)cc1 (configuration not stated)	·	·	-7	·	·	·	·
COc1cc(F)ccc1-c1csc(C(NC(C)=O)c2ccccc2)n1 (configuration not stated)	·	-1	5	9	·	·	·
O=C(O)c1ccccc1-c1cn2cc(Cl)ccc2n1	8	-2	1	-1	0	·	·
COc1ccc(NC(=O)/C(Cl)=C(/Cl)S(=O)Cc2ccc(Cl)cc2)cn1 (configuration not stated)	39	-7	96*	76*	-401	11	54*

Bioassay records: PubChem BioAssay, several laboratories
